For assay [1], the target named is T1, 3-hydroxy-3-methylglutaryl-coenzyme A reductase (Rattus norvegicus, UniProt P51639).
T1 sequence (P51639 whole entry): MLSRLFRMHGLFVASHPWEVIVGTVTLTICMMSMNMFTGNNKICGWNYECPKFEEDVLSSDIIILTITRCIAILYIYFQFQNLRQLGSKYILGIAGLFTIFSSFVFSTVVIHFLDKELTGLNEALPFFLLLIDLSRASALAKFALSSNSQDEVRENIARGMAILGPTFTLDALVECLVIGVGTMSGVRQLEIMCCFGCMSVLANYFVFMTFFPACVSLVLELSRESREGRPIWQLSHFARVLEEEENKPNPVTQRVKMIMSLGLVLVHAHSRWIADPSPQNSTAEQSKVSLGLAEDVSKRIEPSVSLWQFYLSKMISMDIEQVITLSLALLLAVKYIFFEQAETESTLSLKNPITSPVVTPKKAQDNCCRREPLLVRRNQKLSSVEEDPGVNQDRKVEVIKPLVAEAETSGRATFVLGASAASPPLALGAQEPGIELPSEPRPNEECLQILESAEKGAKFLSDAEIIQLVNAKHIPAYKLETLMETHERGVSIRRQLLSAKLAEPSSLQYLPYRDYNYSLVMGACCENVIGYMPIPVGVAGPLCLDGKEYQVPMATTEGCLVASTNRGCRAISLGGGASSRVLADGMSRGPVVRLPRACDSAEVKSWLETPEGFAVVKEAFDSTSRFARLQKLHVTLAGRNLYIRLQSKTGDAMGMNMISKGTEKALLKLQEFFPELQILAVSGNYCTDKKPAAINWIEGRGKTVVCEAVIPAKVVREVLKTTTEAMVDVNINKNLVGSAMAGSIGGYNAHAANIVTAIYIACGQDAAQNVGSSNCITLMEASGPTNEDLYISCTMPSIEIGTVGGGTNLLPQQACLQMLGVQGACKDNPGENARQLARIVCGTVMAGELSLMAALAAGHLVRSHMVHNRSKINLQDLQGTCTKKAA
The assay is described as follows: In vitro inhibitory activity was measured against rat liver HMG-CoA reductase. In outline: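 Enzyme: intact, fully activated rat liver microsomal HMG-CoA reductase, 50–100 μg protein in buffer A (50 mM imidazole HCl, 250 mM NaCl, 1 mM EDTA, 1 mM EGTA, 5 mM DTT, pH 7.2). Preincubated with inhibitor for 10 min at 37 °C. d,l-[3-14C]HMG-CoA (0.33 mM) and NADPH (3.0 mM) then added. [14C]mevalonate formation measured. IC50 from linear regression of % inhibition vs log concentration, ≥4 dilutions in duplicate.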

In assay [2] the target is T2, 3-hydroxy-3-methylglutaryl-coenzyme A reductase (Rattus norvegicus) (UniProt P51639).
T2 sequence (whole entry): T1 sequence (P51639 whole entry)
The assay is described as follows: The compound was tested for the relative potency with respect to standard compound BMY-21950.

Assay [3] concerns the target T1, 3-hydroxy-3-methylglutaryl-coenzyme A reductase. The assay is described as follows: (§1) In vitro inhibitory activity was measured against rat liver HMG-CoA reductase using [2-14C]-acetate incorporation. In a few lines:
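Parenchymal hepatocytes from chow-fed male Wistar rats (180–280 g), collagenase-perfused, viability >95%. Cells held at 100 mg wet weight/2.0 mL in MEM with bicarbonate/HEPES, pH 7.4, 2% BSA, under 95% O2/5% CO2. Preincubated with inhibitor for 15 min, with DMSO at 0.5% final for lactones. [2-14C]acetate then added for 60 min at 37 °C. 14C in 3β-hydroxysterols counted. IC50 by regression from ≥4 concentrations; mean of n experiments.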

For assay [4], the species on record is Rattus norvegicus. Put plainly: In vitro inhibitory potency for cholesterol synthesis was measured in rat adrenals. In kind it is functional, Adrenal gland.
The species named for assay [5] is Rattus norvegicus. Put plainly: In vitro inhibitory potency for cholesterol synthesis was measured in rat ileum. In kind it is functional.
The species entered for assay [6] is Rattus norvegicus. Put plainly: In vitro inhibitory potency for cholesterol synthesis was measured in rat testes. The class given is functional, Testis. In a few lines: (§2)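 Rat spleen and testes cell dispersions, prepared nonenzymatically. Na-salt inhibitors were preincubated with cells for 15 min under the hepatocyte conditions. [14C]acetate (45–55 μCi per μmol, 5 μCi per mL) was then incorporated for 60 min. Sterol IC50 is reported as a ratio to the IC50 in rat hepatocytes.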

For assay [7], the species on record is Rattus norvegicus. The assay is described as follows: In vitro inhibitory potency for cholesterol synthesis was measured in rat spleen. The class given is functional. In a few lines:
as §2

The species entered for assay [8] is Bos taurus. Put plainly: In vitro inhibitory potency for cholesterol synthesis was measured in bovine lens epithelial cell cultures.
The target of assay [9] is T1, 3-hydroxy-3-methylglutaryl-coenzyme A reductase. Described as §1. In a few lines:
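Parenchymal hepatocytes from chow-fed male Wistar rats (180–280 g), collagenase-perfused, viability >95%. Cells held at 100 mg wet weight/2.0 mL in MEM with bicarbonate/HEPES, pH 7.4, 2% BSA, under 95% O2/5% CO2. Preincubated with inhibitor for 15 min, with DMSO at 0.5% final for lactones. [2-14C]acetate then added for 60 min at 37 °C. 14C in 3β-hydroxysterols counted.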
The source holds these as a separate data set.

By IC50 is commonly meant the concentration that gives 50% inhibition. In assay [1], `Cc1ccc(C(=C(/C=C/[C@@H](O)C[C@@H](O)CC(=O)O)c2nnnn2C)c2ccc(C)cc2C)c(C)c1` displayed an IC50 of 1600 nM. In assay [2], this molecule registered a Relative potency of 0.012.
For the molecule `Cn1nnnc1C(/C=C/[C@@H](O)C[C@@H](O)CC(=O)O)=C(c1ccc(F)cc1)c1ccc(F)cc1` (stereo in doubt; 3a), the Relative potency in assay [2] turned out to be 0.43.
`Cn1nnc(C(/C=C/[C@@H](O)C[C@@H](O)CC(=O)O)=C(c2ccc(F)cc2)c2ccc(F)cc2)n1` registered a half-maximal inhibitory concentration (IC50) in assay [1] of 30000 nM. This molecule also had a Relative potency in [2] of 0.00063.
For the molecule `O=C(O)C[C@H](O)C[C@H](O)/C=C/C(=C(c1ccc(F)cc1)c1ccc(F)cc1)C1N=NN=N1`, the IC50 in [1] worked out at 330 nM. In assay [2], this molecule showed a Relative potency of 0.0058.
The corresponding values for `CCn1nnnc1C(/C=C/[C@@H](O)C[C@@H](O)CC(=O)O)=C(c1ccc(F)cc1)c1ccc(F)cc1` are 1100 nM and 0.017.
For the molecule `Cn1nnnc1C(/C=C/[C@@H](O)C[C@@H](O)CC(=O)[O-])=C(c1ccc(F)cc1)c1ccc(F)cc1.[Na+]` (stereo in doubt; 3a), the IC50 came to 43 nM in assay [1] and 21 nM in assay [3]. In addition, the IC50 ratio in [4] was determined as 76; in [5], 129; in [6], 86; in assay [7] it was 149; in [8] it was 144.
In assay [1], `Cn1nnnc1C(C=C=C[C@@H](O)C[C@@H](O)CC(=O)O)=C(c1ccc(F)cc1)c1ccc(F)cc1` showed an IC50 of 5700 nM. Also, the Relative potency in assay [2] is 0.0033.
In turn, `Cn1nnnc1C(/C=C/[C@@H](O)C[C@@H](O)CC(=O)O)=C(c1ccc(F)cc1)c1ccc(F)cc1` (stereo in doubt; 48) returned an IC50 in assay [1] of more than 300000 nM.
`CC[C@H](C)C(=O)O[C@H]1C[C@@H](C)C=C2C=C[C@H](C)[C@H](CC[C@@H]3C[C@@H](O)CC(=O)O3)[C@H]21` [LOVASTATIN]: the 50% inhibitory concentration (IC50) in assay [1] stood at 27 nM; in [9], 32 nM. Besides, the IC50 ratio in assay [4] amounted to 1; in assay [5] it was 1.2; in assay [6], 1.3; in assay [7], 1.2; in assay [8], 1.6. The same molecule registered a Relative potency in assay [2] of 0.71.
`CCn1nnc(C(/C=C/[C@@H](O)C[C@@H](O)CC(=O)O)=C(c2ccc(F)cc2)c2ccc(F)cc2)n1` returned an IC50 in [1] of 200000 nM. In addition, the Relative potency in assay [2] was found to be 9.1e-05.
The corresponding values for `CC(C)n1nnnc1C(C=C=C[C@@H](O)C[C@@H](O)CC(=O)O)=C(c1ccc(F)cc1)c1ccc(F)cc1` are 130000 nM and 0.00015.
On to `Cn1nnnc1C(/C=C/[C@@H](O)C[C@@H](O)CC(=O)O)=C(\c1ccccc1)c1ccc(F)cc1`, for which half-maximal inhibition in assay [1] (IC50) required 44 nM. For the same molecule, the Relative potency in [2] came out at 0.43.
For `CC(C)(C)n1nnc(C(/C=C/[C@@H](O)C[C@@H](O)CC(=O)O)=C(c2ccc(F)cc2)c2ccc(F)cc2)n1` (stereo in doubt; 47) [listing 1 of 2 here], in [1], the 50% inhibitory concentration (IC50) was 3700 nM.
In the case of `CC(C)(C)n1nnc(C(/C=C/[C@@H](O)C[C@@H](O)CC(=O)O)=C(c2ccc(F)cc2)c2ccc(F)cc2)n1` (stereo in doubt; 49) [listing 1 of 2 here], the Relative potency in [2] worked out at 1.
In the case of `CC(C)(C)n1nnc(C(/C=C/[C@@H](O)C[C@@H](O)CC(=O)O)=C(c2ccc(F)cc2)c2ccc(F)cc2)n1` (stereo in doubt; 49) [listing 2 of 2 here], 19 nM corresponded to half-maximal inhibition in assay [1] (IC50).
In assay [9], `Cn1nnnc1C(/C=C/[C@@H]1C[C@@H](O)CC(=O)O1)=C(c1ccc(F)cc1)c1ccc(F)cc1` registered an IC50 of 24 nM.
`N#CC(/C=C/[C@@H](O)C[C@@H](O)CC(=O)O)=C(c1ccc(F)cc1)c1ccc(F)cc1`: in [1], the IC50 is 8000 nM. The molecule further displayed a Relative potency in assay [2] of 0.0024.
`CC(C)C(/C=C/[C@@H](O)C[C@@H](O)CC(=O)O)=C(c1ccc(F)cc1)c1ccc(F)cc1` showed a half-inhibitory concentration (IC50) in assay [1] of 230 nM. In assay [2], the Relative potency was found to be 0.095.
The corresponding values for `Cc1ccc(C(=C(/C=C/[C@@H](O)C[C@@H](O)CC(=O)O)c2nnnn2C)c2ccc(C)cc2F)c(F)c1` are 580 nM and 0.032.
The corresponding values for `CC(C)n1nnnc1C(/C=C/[C@@H](O)C[C@@H](O)CC(=O)O)=C(c1ccc(F)cc1)c1ccc(F)cc1` are 14000 nM and 0.0014.
`Cn1nnnc1C(/C=C/[C@@H](O)C[C@@H](O)CC(=O)O)=C(c1ccccc1)c1ccccc1`: in [1], the half-maximal inhibitory concentration (IC50) was determined as 190 nM. For the same molecule, in [2], the Relative potency turned out to be 0.1.
`Cc1ccc(C(=C(/C=C/[C@@H](O)C[C@@H](O)CC(=O)O)c2nnnn2C)c2ccc(C)cc2)cc1`: the half-inhibitory concentration (IC50) in assay [1] was 1300 nM. The same molecule registered a Relative potency in assay [2] of 0.015.
The corresponding values for `COc1ccc(C(=C(/C=C/[C@@H](O)C[C@@H](O)CC(=O)O)c2nnnn2C)c2ccc(OC)cc2)cc1` are 1400 nM and 0.014.
The corresponding values for `CC(C)n1nnc(C(/C=C/[C@@H](O)C[C@@H](O)CC(=O)O)=C(c2ccc(F)cc2)c2ccc(F)cc2)n1` are more than 300000 nM and less than 6e-05.
Take `CC(C)(C)n1nnc(C(/C=C/[C@@H](O)C[C@@H](O)CC(=O)O)=C(c2ccc(F)cc2)c2ccc(F)cc2)n1` (stereo in doubt; 47) [listing 2 of 2 here]: the Relative potency in assay [2] was 0.005.
As for `CC(/C=C/[C@@H](O)C[C@@H](O)CC(=O)O)=C(c1ccc(F)cc1)c1ccc(F)cc1`, the midpoint of inhibition in assay [1], the IC50, lay at 7900 nM. Besides, in [2], the Relative potency came out at 0.0024.
The corresponding values for `Cc1cc(F)ccc1C(=C(/C=C/[C@@H](O)C[C@@H](O)CC(=O)O)c1nnnn1C)c1ccc(F)cc1C` are 29 nM and 0.67.
The corresponding values for `Cc1cc(C(=C(/C=C/[C@@H](O)C[C@@H](O)CC(=O)O)c2nnnn2C)c2ccc(F)c(C)c2)ccc1F` are 160 nM and 0.12.

The values above are taken from ChEMBL document CHEMBL1125005, “Synthesis, biological profile, and quantitative structure-activity relationship of a series of novel 3-hydroxy-3-methylglutaryl coenzyme A reductase inhibitors” (J Med Chem, 1990).
